Results taken from PMC10466730 (Cancer cell, 2023).

Tests used:
[1] = biological target: IKZF2 (Homo sapiens, UniProt Q96SW2+Q9UKS7); assay: Western blot of IKZF2 in MOLM-13 cells; format: cell-based; conditions: MOLM-13, 24 h
Outline: (§1)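 MOLM-13 cells (1 × 10⁶) were treated 24 h with test compound diluted from DMSO stocks. Cells were pelleted, washed with PBS, lysed in Laemmli buffer by vortexing for 10 min, and boiled at 95 °C for 5 min. Lysates were resolved on 4–15% gradient SDS-PAGE, transferred to PVDF and immunoblotted with target-specific antibodies.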

[2] = biological target: CK1α (Homo sapiens, UniProt P48729+Q96SW2); assay: Western blot of CK1α in MOLM-13 cells; format: cell-based; conditions: MOLM-13
CK1α, sequence (P48729 whole entry): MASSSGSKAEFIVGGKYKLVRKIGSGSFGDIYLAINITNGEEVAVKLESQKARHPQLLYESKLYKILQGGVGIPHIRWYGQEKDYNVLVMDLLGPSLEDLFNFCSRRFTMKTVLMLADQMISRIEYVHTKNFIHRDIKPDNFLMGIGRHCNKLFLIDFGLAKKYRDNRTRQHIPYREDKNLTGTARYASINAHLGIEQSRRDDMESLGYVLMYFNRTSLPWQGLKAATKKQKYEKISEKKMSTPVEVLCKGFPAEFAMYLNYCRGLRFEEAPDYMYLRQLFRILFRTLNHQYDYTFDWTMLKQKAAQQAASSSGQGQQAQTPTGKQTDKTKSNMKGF
CK1α, sequence (Q96SW2 whole entry): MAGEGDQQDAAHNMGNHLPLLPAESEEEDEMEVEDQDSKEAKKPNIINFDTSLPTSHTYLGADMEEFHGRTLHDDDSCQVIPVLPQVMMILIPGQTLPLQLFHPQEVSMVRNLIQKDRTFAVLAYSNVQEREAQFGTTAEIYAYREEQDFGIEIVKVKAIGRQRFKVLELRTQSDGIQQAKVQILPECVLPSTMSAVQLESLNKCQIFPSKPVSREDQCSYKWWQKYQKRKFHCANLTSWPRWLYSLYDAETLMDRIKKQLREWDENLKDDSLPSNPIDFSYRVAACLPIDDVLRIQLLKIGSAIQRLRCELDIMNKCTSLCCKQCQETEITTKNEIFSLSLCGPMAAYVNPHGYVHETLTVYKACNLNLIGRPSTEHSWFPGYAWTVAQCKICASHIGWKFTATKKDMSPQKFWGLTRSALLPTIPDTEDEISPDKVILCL
CK1α, sequence (Q16531 whole entry partner): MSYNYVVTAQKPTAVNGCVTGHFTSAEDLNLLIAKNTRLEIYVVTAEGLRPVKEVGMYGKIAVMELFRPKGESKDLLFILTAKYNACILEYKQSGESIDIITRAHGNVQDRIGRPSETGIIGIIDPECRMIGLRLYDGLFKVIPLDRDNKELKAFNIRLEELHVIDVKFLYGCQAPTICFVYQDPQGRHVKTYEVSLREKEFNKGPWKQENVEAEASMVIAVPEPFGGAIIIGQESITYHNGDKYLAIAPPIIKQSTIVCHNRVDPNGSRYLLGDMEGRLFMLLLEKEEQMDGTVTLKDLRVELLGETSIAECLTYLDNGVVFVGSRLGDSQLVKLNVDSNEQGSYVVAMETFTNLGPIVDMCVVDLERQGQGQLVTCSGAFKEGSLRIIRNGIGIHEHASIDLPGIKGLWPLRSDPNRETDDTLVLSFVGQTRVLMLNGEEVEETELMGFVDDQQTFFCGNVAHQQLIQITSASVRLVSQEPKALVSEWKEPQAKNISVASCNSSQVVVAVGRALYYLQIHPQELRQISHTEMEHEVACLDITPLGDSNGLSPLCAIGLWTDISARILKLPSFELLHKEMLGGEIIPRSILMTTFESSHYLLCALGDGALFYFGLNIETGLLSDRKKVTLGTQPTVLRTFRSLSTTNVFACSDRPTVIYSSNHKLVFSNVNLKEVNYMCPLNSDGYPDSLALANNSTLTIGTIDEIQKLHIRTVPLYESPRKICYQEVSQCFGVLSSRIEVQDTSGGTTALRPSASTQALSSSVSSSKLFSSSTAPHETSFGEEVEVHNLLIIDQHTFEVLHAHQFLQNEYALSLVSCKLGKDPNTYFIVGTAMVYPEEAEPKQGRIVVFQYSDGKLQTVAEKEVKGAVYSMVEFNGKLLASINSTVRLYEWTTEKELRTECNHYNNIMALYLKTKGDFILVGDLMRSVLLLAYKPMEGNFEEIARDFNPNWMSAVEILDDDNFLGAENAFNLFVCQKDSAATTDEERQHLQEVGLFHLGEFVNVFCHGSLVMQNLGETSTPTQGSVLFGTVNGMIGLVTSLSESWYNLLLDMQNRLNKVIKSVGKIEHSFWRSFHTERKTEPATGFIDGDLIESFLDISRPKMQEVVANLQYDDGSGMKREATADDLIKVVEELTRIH
Outline: as §1

[3] = system: MOLM-13 cells; assay: Viability assay in MOLM-13 cells; format: cell-based, human; conditions: MOLM-13, 72 h, unlike lenalidomide, Figure 1E
Outline: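 Human AML cell lines were plated at 10,000 cells per well with increasing test compound up to 100 μM for 72 h at 37 °C, 5% CO₂. CellTiter-Glo was added 1:1 for 15 min at room temperature and luminescence was read; MTT was used as an alternative read-out. Percent viability was fitted by non-linear regression to give IC50. Three independent experiments, triplicates.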

IKZF2, sequence (Q9UKS7 whole entry): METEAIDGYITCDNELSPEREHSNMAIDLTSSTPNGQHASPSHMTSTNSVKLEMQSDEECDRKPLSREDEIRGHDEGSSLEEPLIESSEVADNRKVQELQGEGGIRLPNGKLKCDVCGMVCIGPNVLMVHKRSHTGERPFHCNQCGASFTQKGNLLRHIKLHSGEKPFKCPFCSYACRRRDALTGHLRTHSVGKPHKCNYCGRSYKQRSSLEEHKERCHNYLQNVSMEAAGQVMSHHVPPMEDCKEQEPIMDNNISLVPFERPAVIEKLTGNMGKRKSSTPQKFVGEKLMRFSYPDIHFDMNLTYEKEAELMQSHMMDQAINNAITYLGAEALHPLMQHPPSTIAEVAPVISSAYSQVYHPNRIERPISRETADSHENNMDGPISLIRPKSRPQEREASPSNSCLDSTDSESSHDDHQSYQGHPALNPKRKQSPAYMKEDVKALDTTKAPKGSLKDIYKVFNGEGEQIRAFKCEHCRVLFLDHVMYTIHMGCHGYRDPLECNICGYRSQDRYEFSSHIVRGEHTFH
IKZF2, sequence (Q96SW2 whole entry): as the sequence (Q96SW2 whole entry) above
IKZF2, sequence (Q16531 whole entry partner): as the sequence (Q16531 whole entry partner) above

For `COc1ccc2cc(C(=O)Nc3ccc4c(c3)CN(C3CCC(=O)N(C)C3=O)C4=O)ccc2c1` (centres unmarked) [Me-DEG-35, 6-methoxy-N-(2-(1-methyl-2,6-dioxopiperidin-3-yl)-1-oxoisoindolin-5-yl)-2-naphthamide], the “IKZF2 degradation (Western blot)” value [1] was “rescued IKZF2 and CK1α degradation” and the “CK1α degradation (Western blot)” value [2] was “rescued IKZF2 and CK1α degradation”.
With `O=C1CCC(N2Cc3cc(NC(=O)c4ccc5ccccc5c4)ccc3C2=O)C(=O)N1` (centres unmarked) [DEG-9, N-(2-(2,6-dioxopiperidin-3-yl)-1-oxoisoindolin-5-yl)-2-naphthamide] the cellular growth inhibition [3] was “inhibited cellular growth” and the “IKZF2 degradation (Western blot)” value [1] was “dose-dependent degradation”.
`COc1ccc2cc(CNc3ccc4c(c3)CN(C3CCC(=O)NC3=O)C4=O)ccc2c1` (centres unmarked) [CH2-DEG-35, 3-(5-(((6-methoxynaphthalen-2-yl)methyl)amino)-1-oxoisoindolin-2-yl)piperidine-2,6-dione] was tested, and the “CK1α degradation (Western blot)” value [2] was “but not CH2-DEG-35 efficiently degraded”.
